Measurements reported in ChEMBL document CHEMBL3763011, “Carbohydrate-based inducers of cellular stress for targeting cancer cells” (Bioorg Med Chem Lett, 2016).
The source made the active and inactive calls. The rule behind the calls is not given here.

Key:
NCI-H1299 [1] = experiment: Induction of ROS generation in human NCI-H1299 cells at <= 50 uM after 5 hrs by DCF-DA staining-based assay; format: functional
In short: (§1)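 H1299 cells incubated 5 h with increasing compound concentrations (0–100 µM). ROS read with the cell-permeable probe DCF-DA. Fluorescence of treated cells (Fi) ratioed to non-treated control (Fo).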

NCI-H1299 [2] = experiment: Cytotoxicity against human NCI-H1299 cells assessed as reduction in cell viability after 48 hrs by MTT assay; format: functional, cell-based; details: for IC50: NCI-H1299, 48 h
In short: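 H1299 non-small cell lung carcinoma cells incubated with compound for 48 h. Viability by MTT relative to non-treated control (Vi/Vo). IC50 taken from dose–response.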

[3] = molecular target: Endoplasmic reticulum chaperone BiP (Homo sapiens) (UniProt P11021); experiment: Induction of glucose-regulated protein 78 in HEK293 cells at 200 uM after 6 hrs by Western blotting method; format: cell-based
Chain of Endoplasmic reticulum chaperone BiP (Homo sapiens) (P11021 whole entry): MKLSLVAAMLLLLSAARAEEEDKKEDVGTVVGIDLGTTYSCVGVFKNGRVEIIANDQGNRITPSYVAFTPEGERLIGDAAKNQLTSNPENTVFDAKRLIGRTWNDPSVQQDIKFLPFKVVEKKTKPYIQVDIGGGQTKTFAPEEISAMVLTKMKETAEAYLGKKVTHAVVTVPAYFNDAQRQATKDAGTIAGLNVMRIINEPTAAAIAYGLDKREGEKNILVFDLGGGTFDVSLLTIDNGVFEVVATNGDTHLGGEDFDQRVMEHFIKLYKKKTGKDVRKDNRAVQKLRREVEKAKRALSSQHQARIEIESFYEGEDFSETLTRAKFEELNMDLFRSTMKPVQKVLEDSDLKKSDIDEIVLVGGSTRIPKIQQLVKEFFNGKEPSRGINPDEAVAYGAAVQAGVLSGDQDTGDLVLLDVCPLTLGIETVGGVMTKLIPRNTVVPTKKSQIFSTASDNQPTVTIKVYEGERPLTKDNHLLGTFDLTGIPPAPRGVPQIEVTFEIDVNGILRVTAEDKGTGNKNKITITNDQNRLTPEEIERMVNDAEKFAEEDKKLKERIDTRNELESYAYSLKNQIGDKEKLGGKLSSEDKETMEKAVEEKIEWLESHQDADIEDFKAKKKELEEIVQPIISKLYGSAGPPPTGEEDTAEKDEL
In short: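 GRP78 (BiP) induction, an ER stress marker, assessed by Western blot of HEK293 lysates after treatment at 200 µM.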

[4] = molecular target: T1, AMP-activated protein kinase, AMPK (Homo sapiens) (UniProt P54646+O43741+P54619+Q9UGJ0+Q9Y478+Q13131+Q9UGI9); experiment: Activation of AMPK in HEK293 cells assessed as p53 stabilization at 0.03 to 0.1 mM after 16 hrs by Western blotting method; format: cell-based
[5] = molecular target: T1, AMP-activated protein kinase, AMPK (Homo sapiens); experiment: Activation of AMPK in HEK293 cells assessed as AMPK phosphorylation after 16 hrs by Western blotting method; format: cell-based
In short: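 HEK293 cells treated with increasing concentrations of compound for 16 h; cell lysates analysed by Western blot with antibodies to phosphorylated AMPK (also p53).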

NCI-H1299 [6] = experiment: Induction of ROS generation in human NCI-H1299 cells at 100 uM after 5 hrs by DCF-DA staining-based assay; format: functional
In short: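 Single-point screen at 100 µM in duplicate, 5 h incubation in H1299 cells. ROS detected by DCF-DA fluorescence, reported as fold over non-treated control (Fi/Fo).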

NCI-H1299 [7] = experiment: Cytotoxicity against human NCI-H1299 cells assessed as reduction in cell viability at 100 uM after 48 hrs by MTT assay; format: functional, cell-based
In short: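 H1299 cells treated at 100 µM for 48 h in duplicate. MTT viability expressed as treated versus non-treated control (Vi/Vo).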

NCI-H1299 [8] = experiment: Induction of ROS generation in human NCI-H1299 cells after 5 hrs by DCF-DA staining-based assay; format: functional, cell-based; in short: as §1
NCI-H1299 [9] = experiment: Induction of ROS generation in human NCI-H1299 cells at <= 100 uM after 5 hrs by DCF-DA staining-based assay; format: functional
NCI-H1299 [10] = experiment: Cytotoxicity against human NCI-H1299 cells assessed as viability at 500 uM after 48 hrs by MTT assay; format: functional; details: NCI-H1299, 48 h, read-out: Activity
In short: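 H1299 non-small cell lung carcinoma cells incubated with compound for 48 h; viability read by MTT assay and expressed as treated (Vi) relative to non-treated control (Vo).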

NCI-H1299 [11] = experiment: Induction of ROS generation in human NCI-H1299 cells at […] after 5 hrs by DCF-DA staining-based assay

CC(=O)O[C@@H]1[C@@H](OC(C)=O)[C@H](OC(C)=O)CO[C@H]1Nc1cccc2ccccc12
fold change (FC) (NCI-H1299 [1]): 1.5
IC50 (NCI-H1299 [2]): 30 µM
Activity [3]: Active
Activity [4]: Active
Activity [5]: Dose-dependent effect

O[C@H]1[C@H](O)[C@@H](Nc2ccccc2)OC[C@H]1O
Activity (NCI-H1299 [6]): inactive
Activity (NCI-H1299 [7]): Active

CC(=O)N[C@H]1C(Nc2ccc3nccnc3c2)O[C@H](CO)[C@@H](O)[C@@H]1O (stereo partly specified)
fold change (FC) (NCI-H1299 [6]): >=2

O[C@@H]1[C@@H](O)[C@H](Nc2cccc3ccccc23)OC[C@H]1O
Activity (NCI-H1299 [8]): Dose-dependent effect
fold change (FC) (NCI-H1299 [6]): >=2
fold change (FC) (NCI-H1299 [9]): 2
Activity (NCI-H1299 [7]): Active
IC50 (NCI-H1299 [2]): 75 µM
Activity [3]: Active

OC[C@H]1OC(O)C[C@@H](O)[C@@H]1O (stereo partly specified)
viability at 500 µM (NCI-H1299 [10]): 80%
fold change (FC) (NCI-H1299 [11]): 1.5
Activity [5]: Dose-dependent effect

O=c1oc2ccccc2cc1N[C@@H]1OC[C@H](O)[C@H](O)[C@H]1O
fold change (FC) (NCI-H1299 [6]): >=2

OO [HYDROGEN PEROXIDE]
IC50 (NCI-H1299 [2]): 60 µM

O[C@@H]1[C@@H](O)[C@@H](O)CO[C@H]1Nc1ccccc1
Activity (NCI-H1299 [7]): Active

CC(=O)OC1OC[C@@H](OC(C)=O)[C@H](OC(C)=O)[C@H]1OC(C)=O (stereo partly specified)
Activity (NCI-H1299 [2]): inactive

O=C[C@H](O)[C@@H](O)[C@H](O)CO
Activity (NCI-H1299 [2]): inactive

O[C@H]1[C@H](O)[C@H](Nc2ccccc2)OC[C@H]1O
Activity (NCI-H1299 [6]): inactive
Activity (NCI-H1299 [7]): Active

OC[C@H]1OC(Nc2cccc3ccccc23)[C@H](O)[C@@H](O)[C@H]1O (stereo partly specified)
fold change (FC) (NCI-H1299 [6]): >=2

C[C@@H]1OC(Nc2cccc3ccccc23)[C@H](O)[C@H](O)[C@H]1O (stereo partly specified)
fold change (FC) (NCI-H1299 [6]): >=2

O[C@H]1[C@H](O)[C@@H](Nc2cccc3ccccc23)OC[C@H]1O
Activity (NCI-H1299 [8]): Dose-dependent effect
fold change (FC) (NCI-H1299 [6]): >=2
fold change (FC) (NCI-H1299 [9]): 2
Activity (NCI-H1299 [7]): Active
IC50 (NCI-H1299 [2]): 75 µM
